Data reported in ChEMBL document CHEMBL2093137, “WHO-TDR NTD Screening”.
In brackets after ≈: the same amount, converted by molar mass.

Key:
[1] = WHO-TDR: Cytotoxicity; format: toxicity, cell-based; conditions: human, MRC5 cells
[2] = test system: Trypanosoma brucei brucei; test: WHO-TDR: Human African Trypanosomiasis (HAT); format: functional, organism-based; conditions: Squib-427
Outline: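 Screening used a 10,000-compound diverse library supplied by Life Chemicals and filtered for drug-likeness and reactive groups. Whole bloodstream-form parasites of Trypanosoma brucei Squib 427 strain were assayed according to previously published standard procedures, with reference drugs as positive controls. The reported measure is IC50, reflecting antiparasitic potency.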

[3] = test system: Leishmania infantum; test: WHO-TDR: Leishmaniasis; format: functional, organism-based, Mus musculus; conditions: Macrophage
Outline: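 The screened collection came from Life Chemicals: 10,000 diverse compounds selected after filtering for drug-likeness and reactive groups. Each was tested in a whole-organism assay against Leishmania infantum MHOM/MA(BE)/67 amastigotes inside murine peritoneal macrophages, using previously published standard procedures and a reference drug as positive control. Results are IC50 values for antiparasitic potency.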

[4] = test system: Schistosoma mansoni; test: WHO-TDR: Schistosomiasis; format: functional; parameters: concentration or dose not given beside the values
Outline: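 Larval and/or adult Schistosoma mansoni (Puerto Rican strain) were tested whole against 10,000 diverse compounds from Life Chemicals. The procedure was a previously published standard one, using a reference drug as positive control. Results are expressed as percent inhibition and IC50.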

[5] = test system: Plasmodium falciparum K1; test: WHO-TDR: Malaria; format: functional, organism-based, Homo sapiens; conditions: Erythrocyte
Outline: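 This whole-organism screen covered 10,000 drug-likeness-filtered and reactive-group-filtered compounds from Life Chemicals. The target was the Plasmodium falciparum K1 strain in human red blood cells, and the readout was antiplasmodial IC50.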

[6] = test system: Onchocerca lienalis; test: WHO-TDR: Onchocerciasis; format: functional; parameters: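 at 12.5 µM on microfilariae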
Outline: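 Onchocerca ochengi or Onchocerca lienalis, animal pathogens used as surrogates for the human parasite, were screened as whole microfilariae against a 10,000-compound diverse library from Life Chemicals. The reported measures of activity are percent inhibition and IC50.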

[7] = test system: Trypanosoma cruzi; test: WHO-TDR: Chagas disease; format: functional, organism-based, Homo sapiens; conditions: MRC5
Outline: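 Each IC50 reflects antiparasitic potency against intracellular amastigotes of Trypanosoma cruzi Tulahuen CL2 beta-galactosidase strain. These were cultured in MRC-5SV2 human lung fibroblasts and exposed to a 10,000-compound diverse Life Chemicals library screened according to published standard procedures with a reference drug as positive control.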

| Compound | IC50 [2] [µg/mL] | IC50 [3] [µg/mL] | IC50 [5] [µg/mL] | IC50 [1] [µg/mL] | % Inhibition [4] [%] | % Inhibition [6] [%] | IC50 [7] [µg/mL] |
| --- | --- | --- | --- | --- | --- | --- | --- |
| Cc1cc(NC(=O)CSc2ccc3nnc(-c4cccs4)n3n2)no1 | > 11.2 | 4.29 (≈ 11.5 µM) | 0.155 (≈ 0.416 µM) | > 11.2 | 0 | 6.7 | 4.97 (≈ 13.4 µM) |
| O=C(CSc1ccc2nnc(-c3ccccn3)n2n1)NCC1CCCO1 (stereo not drawn) | 3.3 (≈ 8.9 µM) | 0.392 (≈ 1.06 µM) | 3.16 (≈ 8.53 µM) | > 11.1 | 0 | 0 | 5.24 (≈ 14.1 µM) |
| O=S(=O)(NCC(c1cccnc1)N1CCN(c2ccccc2F)CC1)c1cc(F)ccc1F (stereo not drawn) | 4.74 (≈ 9.95 µM) | > 14.3 | 4.27 (≈ 8.96 µM) | > 14.3 | 0 | 0 | 0.265 (≈ 0.556 µM) |
| NC(=O)c1ccc(NC(=O)c2c[nH]c(=O)n(-c3ccc(F)cc3)c2=O)cc1 | > 11 | 0.358 (≈ 0.971 µM) | > 11 | > 11 | 0 | 0 | > 11 |
| O=C(O)CCCCCN1C(=O)/C(=C\c2ccccc2O)SC1=S | 4.06 (≈ 11.5 µM) | > 10.5 | > 10.5 | > 10.5 | 0 | 6.7 | 0.653 (≈ 1.86 µM) |
| CC(C)(C)c1ccc(C(=O)Nc2sccc2C(N)=O)cc1 | 0.633 (≈ 2.09 µM) | 1.95 (≈ 6.46 µM) | 2.68 (≈ 8.87 µM) | 4.3 (≈ 14.2 µM) | 0 | 13.3 | 2.41 (≈ 7.98 µM) |
| C=CCn1/c(=N/C(=O)c2ccccc2I)sc2cc(S(C)(=O)=O)ccc21 | > 15 | > 15 | > 15 | > 15 | 100 | 20 | > 15 |
| CCn1/c(=N\C(=O)c2ccc(C(C)=O)cc2)sc2cc(C)ccc21 | > 10.2 | > 10.2 | > 10.2 | > 10.2 | 0 | 80 | 0.321 (≈ 0.948 µM) |
| CCOC(=O)Cn1/c(=N/C(=O)c2ccc(N3C(=O)CCC3=O)cc2)sc2c(C)cc(C)cc21 | > 9.4 | 0.304 (≈ 0.654 µM) | 9.4 (≈ 20.2 µM) | > 9.4 | 0 | 13.3 | > 9.4 |
| CN(CC1CCCO1)S(=O)(=O)c1ccc(C(=O)Nc2nc3c(s2)CSc2ccccc2-3)cc1 (stereo not drawn) | 0.487 (≈ 0.971 µM) | 4.87 (≈ 9.71 µM) | > 9.73 | 3 (≈ 5.99 µM) | 41.7 | 13.3 | 0.521 (≈ 1.04 µM) |
| CN(CC1CCCO1)S(=O)(=O)c1ccc(C(=O)Nc2nc3cc4c(cc3s2)OCCO4)cc1 (stereo not drawn) | 3.69 (≈ 7.54 µM) | > 9.82 | 4.26 (≈ 8.71 µM) | > 9.82 | 100 | 20 | 5.16 (≈ 10.5 µM) |
| O=C(CSc1ccc2nnc(-c3ccncc3)n2n1)c1ccc(Cl)cc1 | 0.35 (≈ 0.917 µM) | 4.72 (≈ 12.4 µM) | 1.82 (≈ 4.75 µM) | 4.28 (≈ 11.2 µM) | 0 | 0 | 0.425 (≈ 1.11 µM) |
| O=C(Nc1nnc(SCc2ccccc2Cl)s1)C1CCCCC1 | 0.356 (≈ 0.967 µM) | 5.1 (≈ 13.9 µM) | 1.45 (≈ 3.95 µM) | > 11 | 0 | 0 | 4.94 (≈ 13.4 µM) |
| COc1ccc(C(=O)Nc2nnc(SCC(=O)NCc3ccccc3Cl)s2)c(OC)c1 | 4.66 (≈ 9.73 µM) | > 14.4 | 3.64 (≈ 7.61 µM) | > 14.4 | 100 | 0 | > 14.4 |

Continued, in another order:

| IC50 [2] [µg/mL] | IC50 [3] [µg/mL] | IC50 [5] [µg/mL] | Compound | IC50 [1] [µg/mL] | % Inhibition [4] [%] | % Inhibition [6] [%] | IC50 [7] [µg/mL] |
| --- | --- | --- | --- | --- | --- | --- | --- |
| 0.396 (≈ 0.891 µM) | 4.22 (≈ 9.49 µM) | 4.01 (≈ 9.02 µM) | CCOC(=O)c1c(NC(=O)C2COc3ccccc3O2)sc2c1CC(C)(C)NC2(C)C (stereo not drawn) | 5.73 (≈ 12.9 µM) | 91.7 | 0 | 4.1 (≈ 9.22 µM) |
| > 12.9 | > 12.9 | > 12.9 | CCOC(=O)N1CCc2c(sc(NC(=O)C3COc4ccccc4O3)c2C(N)=O)C1 (stereo not drawn) | > 12.9 | 66 | 13.3 | > 12.9 |
| 0.216 (≈ 0.503 µM) | > 12.9 | > 12.9 | COC(=O)c1c(NC(=O)c2nc3ccccc3s2)sc2c1CC(C)(C)NC2(C)C | > 12.9 | 0 | -1 | > 12.9 |
| 0.382 (≈ 1.01 µM) | 3.96 (≈ 10.5 µM) | 0.609 (≈ 1.62 µM) | O=C(Cc1ccccc1)Nc1nnc(SCC(=O)NC2CCCC2)s1 | 3.82 (≈ 10.1 µM) | 0 | 6.7 | 4.16 (≈ 11.1 µM) |
| 4.8 (≈ 9.71 µM) | > 14.8 | 0.78 (≈ 1.58 µM) | COc1ccccc1N1CCN(C(CNS(=O)(=O)c2c(C)cc(C)cc2C)c2cccnc2)CC1 (stereo not drawn) | > 14.8 | 0 | 86.7 | 0.929 (≈ 1.88 µM) |
| > 11.4 | 0.369 (≈ 0.971 µM) | > 11.4 | O=C(Cc1ccc(Cl)cc1)Nc1cccc(-c2nc3cccnc3s2)c1 | > 11.4 | 58.3 | 66.7 | > 11.4 |
| 0.377 (≈ 0.831 µM) | 0.43 (≈ 0.948 µM) | 1.36 (≈ 3 µM) | CCOC(=O)N1CCc2c(sc(NC(=O)c3ccco3)c2-c2nc3ccccc3s2)C1 | 4.51 (≈ 9.95 µM) | 58.7 | 73.3 | 0.455 (≈ 1 µM) |
| > 12.5 | 1.97 (≈ 4.75 µM) | > 12.5 | O=C(CSc1nc2ccccc2nc1O)Nc1ccccc1C(=O)c1ccccc1 | > 12.5 | 0 | 26.7 | > 12.5 |
| > 10.9 | > 10.9 | > 10.9 | COc1ccc(-c2nnc(NC(=O)c3cccc(C(F)(F)F)c3)o2)cc1 | 10.1 (≈ 27.9 µM) | 0 | 0 | 0.844 (≈ 2.32 µM) |
| > 14.9 | > 14.9 | > 14.9 | CCOC(=O)Cn1/c(=N/C(=O)c2ccccc2Br)sc2cc(S(C)(=O)=O)ccc21 | > 14.9 | 100 | 0 | > 14.9 |
| > 9.55 | > 9.55 | > 9.55 | N#Cc1ccsc1NC(=O)C(c1ccccc1)c1ccccc1 | > 9.55 | 100 | 0 | > 9.55 |
| 2.66 (≈ 8.52 µM) | 3.03 (≈ 9.71 µM) | 2.22 (≈ 7.11 µM) | CN(C(=O)CN1CC(=O)Oc2ccccc21)c1ccc(O)cc1 | 2.96 (≈ 9.49 µM) | 0 | 20 | 0.548 (≈ 1.75 µM) |
| > 11 | > 11 | > 11 | CCOc1ccc(C(=O)Nc2nc3c(Cl)ccc(Cl)c3s2)cc1 | > 11 | 100 | 33.34 | > 11 |
| > 10.4 | > 10.4 | > 10.4 | Cc1c(Cl)ccc2sc(NC(=O)c3ccc(N(C)C)cc3)nc12 | > 10.4 | 0 | 50 | > 10.4 |
| > 11.4 | 0.413 (≈ 0.971 µM) | > 11.4 | C#CCn1/c(=N/C(=O)CN2C(=O)c3ccccc3C2=O)sc2c3ccccc3ccc21 | > 11.4 | 0 | 13.3 | > 11.4 |
| 3.87 (≈ 9.15 µM) | 4.06 (≈ 9.62 µM) | 0.126 (≈ 0.297 µM) | O=C(CCS(=O)(=O)c1ccccc1)Nc1nc(-c2cccc3ccccc23)cs1 | 1.67 (≈ 3.96 µM) | 0 | 6.7 | 0.657 (≈ 1.55 µM) |
| 0.312 (≈ 0.971 µM) | > 7 | > 7 | CC(C)c1ccc2nc(NC(=O)c3ccc(C#N)cc3)sc2c1 | > 7 | 0 | 0 | > 7 |
| 0.435 (≈ 0.882 µM) | 4.24 (≈ 8.61 µM) | 0.324 (≈ 0.657 µM) | COC(=O)c1ccc(NC(=O)CSc2nnc(NC(=O)c3cc(Cl)ccc3OC)s2)cc1 | 4.1 (≈ 8.31 µM) | 16.7 | 0 | 4.49 (≈ 9.11 µM) |
| 0.483 (≈ 0.911 µM) | 0.791 (≈ 1.49 µM) | 1.16 (≈ 2.2 µM) | Cc1onc(-c2ccccc2Cl)c1C(=O)Nc1nnc(SCC(=O)Nc2ccc3c(c2)OCO3)s1 | 2.1 (≈ 3.96 µM) | 0 | 13.3 | 3.2 (≈ 6.05 µM) |
| 0.45 (≈ 0.933 µM) | 4.55 (≈ 9.44 µM) | 0.653 (≈ 1.35 µM) | O=C(CSc1nnc(NC(=O)c2ccccc2C(F)(F)F)s1)Nc1ccc2c(c1)OCO2 | 3.97 (≈ 8.23 µM) | 0 | 0 | 4.76 (≈ 9.86 µM) |
